Assay results published in article PMC9463373 (Heliyon, 2022).
Entries after “also recorded” stand apart in the source; their conditions may differ. Each block holds one compound with its values, some of them ahead of it.

What was measured:
[1] = test system: Escherichia coli AG100; assay: Real-time ethidium bromide accumulation assay; format: cell-based; conditions: E. coli AG100, ethidium bromide accumulation, minute 60, positive control 50 μM
In short: (§1)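 Bacteria were grown to OD600 0.6 (E. coli AG100 in LB; S. aureus in TSB), PBS-washed and resuspended in PBS. Test compound at ½ MIC (100 μM if MIC >100) in PBS with 2 μg/mL EB, mixed 1:1 with the suspension. Fluorescence (ex 525/em 615 nm) read each minute for 1 h. Positive controls: CCCP 50 μM (E. coli), reserpine 25 μM (S. aureus). RFI taken from the accumulation curves.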

[2] = test system: multidrug resistant COLO 320 colonic adenocarcinoma cells overexpressing the ABCB1 transporter; assay: Checkerboard combination assay with doxorubicin; format: cell-based, human; conditions: for Type of interaction / Combination index (CI): with doxorubicin; for Combination index (CI): CI at ED50; for effects with doxorubicin (in words): at certain / particular concentrations
In short: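 Test compounds diluted against doxorubicin in a checkerboard on ABCB1-overexpressing COLO 320 cells (RPMI 1640, 10% heat-inactivated FBS), 6 × 10³ cells/well. Incubated 72 h at 37 °C in 5% CO2. MTT added for 4 h, then SDS in 0.01 M HCl overnight. OD read at 540/630 nm. CI at ED₅₀ by Chou-Talalay median-effect: CI <1 synergism, =1 additive, >1 antagonism.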

[3] = biological target: P-glycoprotein (Homo sapiens, UniProt P08183); assay: Rhodamine 123 retention by flow cytometry; format: cell-based
P-glycoprotein, sequence (P08183 whole entry): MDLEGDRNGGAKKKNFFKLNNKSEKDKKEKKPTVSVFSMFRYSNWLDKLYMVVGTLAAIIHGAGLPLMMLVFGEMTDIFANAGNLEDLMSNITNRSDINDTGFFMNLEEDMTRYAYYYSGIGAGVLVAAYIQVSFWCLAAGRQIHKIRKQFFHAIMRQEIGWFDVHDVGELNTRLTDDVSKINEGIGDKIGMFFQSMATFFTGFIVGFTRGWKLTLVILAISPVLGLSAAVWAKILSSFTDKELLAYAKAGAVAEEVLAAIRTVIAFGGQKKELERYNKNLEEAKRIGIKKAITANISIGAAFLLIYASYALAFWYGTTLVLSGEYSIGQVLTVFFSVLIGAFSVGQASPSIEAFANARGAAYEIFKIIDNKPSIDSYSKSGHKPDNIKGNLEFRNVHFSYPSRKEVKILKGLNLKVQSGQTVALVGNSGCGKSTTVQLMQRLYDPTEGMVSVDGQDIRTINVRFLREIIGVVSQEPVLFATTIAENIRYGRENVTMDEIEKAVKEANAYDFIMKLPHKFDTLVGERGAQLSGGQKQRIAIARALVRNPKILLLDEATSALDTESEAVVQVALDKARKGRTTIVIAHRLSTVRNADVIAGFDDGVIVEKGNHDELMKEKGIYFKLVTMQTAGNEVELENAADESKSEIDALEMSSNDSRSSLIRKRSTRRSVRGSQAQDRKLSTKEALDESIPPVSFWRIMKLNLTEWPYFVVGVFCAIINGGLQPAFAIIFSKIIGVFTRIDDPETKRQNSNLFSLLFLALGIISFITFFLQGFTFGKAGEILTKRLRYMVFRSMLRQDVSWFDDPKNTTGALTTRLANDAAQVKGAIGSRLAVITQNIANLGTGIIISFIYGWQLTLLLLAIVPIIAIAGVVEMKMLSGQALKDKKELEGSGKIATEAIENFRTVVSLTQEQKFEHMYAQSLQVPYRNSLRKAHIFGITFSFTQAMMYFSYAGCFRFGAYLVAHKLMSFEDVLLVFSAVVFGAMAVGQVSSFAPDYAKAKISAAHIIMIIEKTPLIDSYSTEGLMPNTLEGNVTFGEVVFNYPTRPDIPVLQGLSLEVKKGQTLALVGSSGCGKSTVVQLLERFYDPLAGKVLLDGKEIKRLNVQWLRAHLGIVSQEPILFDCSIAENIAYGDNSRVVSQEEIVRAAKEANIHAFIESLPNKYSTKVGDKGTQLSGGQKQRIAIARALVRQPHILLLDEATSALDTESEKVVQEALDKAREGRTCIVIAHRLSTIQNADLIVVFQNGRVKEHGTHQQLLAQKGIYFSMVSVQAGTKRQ
In short: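 COLO 205 (parental) and multidrug-resistant COLO 320 cells at 2×10^6/mL in serum-free RPMI 1640. Test compound preincubated 10 min at room temperature, then rhodamine 123 (5.2 µM final) added for 20 min at 37 °C. Cells washed twice and resuspended in PBS. FL-1 mean fluorescence read by flow cytometry against an untreated baseline. Tariquidar positive control at 0.2 µM final. FAR = (MDR treated/MDR control)/(parental treated/parental control).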

[4] = test system: Staphylococcus aureus ATCC; assay: Real-time ethidium bromide accumulation assay; format: cell-based
In short: as §1

[5] = ratio 17.42:1, starting concentration 150 μM
[6] = ratio 34.84:1, starting concentration 150 μM
[7] = ratio 69.68:1, starting concentration 150 μM
[8] = ratio 139.36:1, starting concentration 150 μM
[9] = ratio 278.72:1, starting concentration 150 μM
[10] = ratio 557.44:1, starting concentration 150 μM
[11] = concentration 2 μM, rhodamine 123
[12] = concentration 2 μM, rhodamine 123, COLO 320 vs COLO 205
[13] = concentration 20 μM, rhodamine 123
[14] = concentration 20 μM, rhodamine 123, COLO 320 vs COLO 205
[15] = minute 60, ½ MIC concentration (or 100 μM)
[16] = ratio 23.2:1, starting concentration 200 μM
[17] = ratio 46.4:1, starting concentration 200 μM
[18] = ratio 92.8:1, starting concentration 200 μM
[19] = ratio 185.6:1, starting concentration 200 μM
[20] = ratio 371.2:1, starting concentration 200 μM
[21] = ratio 742.5:1, starting concentration 200 μM
[22] = ratio 18.4:1, starting concentration 80 μM
[23] = ratio 36.8:1, starting concentration 80 μM
[24] = ratio 73.6:1, starting concentration 80 μM
[25] = ratio 147.2:1, starting concentration 80 μM
[26] = ratio 294.4:1, starting concentration 80 μM
[27] = concentration 0.2 μM, positive control, rhodamine 123

SMILES: N#CC(C#N)=NNc1cccc(Cl)c1 [CCCP]
relative fluorescence index (RFI) [1]: 1.34

SMILES: CC(C)=CCOc1c2occc2cc2ccc(=O)oc12 [Compound 1, imperatorin]
Type of interaction [2, 5]: moderate antagonism
Combination index (CI) [2, 5]: 1.29
Type of interaction [2, 6]: additive effect
Combination index (CI) [2, 6]: 1.06
Type of interaction [2, 7]: moderate synergism
Combination index (CI) [2, 7]: 0.75
Type of interaction [2, 8]: moderate antagonism
Combination index (CI) [2, 8]: 1.24
Type of interaction [2, 9]: additive effect
Combination index (CI) [2, 9]: 0.99
Type of interaction [2, 10]: additive effect
Combination index (CI) [2, 10]: 0.99
FL-1 (mean fluorescence intensity of the cells) [3, 11]: 11.30
FAR (fluorescence activity ratio) [3, 12]: 1.47
FL-1 (mean fluorescence intensity of the cells) [3, 13]: 9.82
FAR (fluorescence activity ratio) [3, 14]: 1.27

SMILES: COC(=O)[C@H]1[C@H]2C[C@@H]3c4[nH]c5cc(OC)ccc5c4CCN3C[C@H]2C[C@@H](OC(=O)c2cc(OC)c(OC)c(OC)c2)[C@@H]1OC [reserpine, reference compound]
relative fluorescence index (RFI) ([4]; minute 60, positive control 25 μM): 2.77

The next lines start with results.

FL-1 (mean fluorescence intensity of the cells) [3, 11]: 11.10
FAR (fluorescence activity ratio) [3, 12]: 1.44
FL-1 (mean fluorescence intensity of the cells) [3, 13]: 20.30
FAR (fluorescence activity ratio) [3, 14]: 2.63
SMILES: COc1c2ccoc2c(OCC=C(C)C)c2oc(=O)ccc12 [Compound 2, phellopterin]
relative fluorescence index (RFI) [4, 15]: 5.49
effects with doxorubicin (in words) [2]: antagonistic effects
Type of interaction [2, 5]: Antagonism
Combination index (CI) [2, 5]: 2.31
Type of interaction [2, 6]: moderate antagonism
Combination index (CI) [2, 6]: 1.40
Type of interaction [2, 7]: moderate antagonism
Combination index (CI) [2, 7]: 1.33
Type of interaction [2, 8]: antagonism
Combination index (CI) [2, 8]: 1.54
Type of interaction [2, 9]: additive effect
Combination index (CI) [2, 9]: 1.05
Type of interaction [2, 10]: additive effect
Combination index (CI) [2, 10]: 1.03

FL-1 (mean fluorescence intensity of the cells) [3, 11]: 8.01
FAR (fluorescence activity ratio) [3, 12]: 1.04
FL-1 (mean fluorescence intensity of the cells) [3, 13]: 15.60
FAR (fluorescence activity ratio) [3, 14]: 2.02
SMILES: COc1cc2ccc(=O)oc2cc1OC [Compound 3, 6,7-dimethoxycoumarin]
relative fluorescence index (RFI) [4, 15]: 1.04
effects with doxorubicin (in words) [2]: synergistic effects; also recorded: antagonistic effects
Type of interaction [2, 16]: antagonism
Combination index (CI) [2, 16]: 2.06
Type of interaction [2, 17]: moderate antagonism
Combination index (CI) [2, 17]: 1.22
Type of interaction [2, 18]: moderate synergism
Combination index (CI) [2, 18]: 0.81
Type of interaction [2, 19]: moderate synergism
Combination index (CI) [2, 19]: 0.75
Type of interaction [2, 20]: synergism
Combination index (CI) [2, 20]: 0.62
Type of interaction [2, 21]: synergism
Combination index (CI) [2, 21]: 0.60

FL-1 (mean fluorescence intensity of the cells) [3, 11]: 13.60
FAR (fluorescence activity ratio) [3, 12]: 1.76
FL-1 (mean fluorescence intensity of the cells) [3, 13]: 30.80
FAR (fluorescence activity ratio) [3, 14]: 4.00
SMILES: CC(C)=CCC/C(C)=C/COc1ccc2ccc(=O)oc2c1 [Compound 5, auraptene]
effects with doxorubicin (in words) [2]: antagonistic effects
Combination index (CI) ([2]; ratio 9.2:1, starting concentration 80 μM): 3.16
Type of interaction [2, 22]: strong antagonism
Combination index (CI) [2, 22]: 8.37
Type of interaction [2, 23]: slight antagonism
Combination index (CI) [2, 23]: 1.13
Type of interaction [2, 24]: antagonism
Combination index (CI) [2, 24]: 1.72
Type of interaction [2, 25]: antagonism
Combination index (CI) [2, 25]: 2.06
Type of interaction [2, 26]: strong antagonism
Combination index (CI) [2, 26]: 5.30

FL-1 (mean fluorescence intensity of the cells) [3, 11]: 2.92
FAR (fluorescence activity ratio) [3, 12]: 0.38
FL-1 (mean fluorescence intensity of the cells) [3, 13]: 10.00
FAR (fluorescence activity ratio) [3, 14]: 1.30
SMILES: CC1(C)O[C@H]2CC(=O)OC[C@]23[C@H]2CC[C@@]4(C)[C@H](c5ccoc5)OC(=O)[C@H]5O[C@]54[C@]2(C)C(=O)C[C@@H]13 [Compound 9, limonin]

FAR (fluorescence activity ratio) [3, 27]: 11.44
FL-1 (mean fluorescence intensity of the cells) [3, 27]: 88.20
SMILES: COc1cc2c(cc1OC)CN(CCc1ccc(NC(=O)c3cc(OC)c(OC)cc3NC(=O)c3cnc4ccccc4c3)cc1)CC2 [Tariquidar, reference compound]
